Results on twelve molecules are retold here after PubChem BioAssay.

Experiment [1] is described as follows: inhibitors of TNFa-induced NFkB p65 translocation, primary screen, imaging, HUVEC, MLSMR starter and 10KST1 sets (AID 438;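 active = inhibition above 20% together with a positive visual image hit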;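 note: compound added about 3h40 before a 20 min TNFalpha stimulation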;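 for inhibition: signal is the nuclear over cytoplasmic p65 intensity ratio per well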). The settings on record: HUVEC TNFa-induced p65 nuclear translocation; cell count: measured here: nuclei count (cytotoxicity indicator), at 2.08 µM; inhibition: at 2 µM, stronger effect = higher value, 0% TNFa-plus-vehicle, 100% no-TNFa wells.
Experiment [2] in a line: inhibitors of mutant huntingtin aggregation, primary screen, imaging, exon1htt(103Q)mCFP cells, high-content imaging (AID 483;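 active = visual image review flags a hit and inhibition of aggregation exceeds 20%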;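 note: compound exposure lasted 3 days before fixation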;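 for nuclei count: percent of the per-plate median nuclei count of sample wells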). The settings on record: exon1htt(103Q)mCFP cell line, aggregate imaging, at 2 µM; inhibition of aggregation: stronger effect = higher value; nuclei count: measured here: cell count, toxicity.
Experiment [3] can be described thus: inhibitors of E-selectin induction by TNFa, primary screen, imaging, HUVEC, immunofluorescence, MLSMR starter and 10KST1 sets (AID 487;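 active = visually confirmed hit in the image check and inhibition above 20%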;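 for inhibition: signal is fraction of cell area covered by stained E-selectin grains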;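 for nuclei count: 100% = median nuclei count of all wells on the same plate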). The following applies: HUVEC TNFalpha-induced E-selectin immunofluorescence imaging, at 2 µM; inhibition: stronger effect = higher value; nuclei count: measured here: cell number, toxicity.
Experiment [4] has as its target Voltage-gated potassium channel subunit beta-2 (Rattus norvegicus) (UniProt P62483). Briefly: KvBeta enzyme negative modulators, primary screen, biochemical, NADPH fluorescence (AID 622;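 active = fluorescence slope higher than the sample average by over 3 SD, cut at about -0.22 in these data, passing the limit was not always enough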;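 note: slope of raw intensity against log time taken from 70 to 1610 s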). The settings on record: recombinant KvBeta, 4-cyanobenzaldehyde reduction, at 10 µM, stronger effect = higher value.
The target is the same in experiment [5]. The experiment can be described thus: KvBeta positive modulators, primary screen, biochemical, NADPH fluorescence (AID 623).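 Note: fluorescence intensity change per second fitted from 20 to 320 s.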 The settings on record: Recombinant KvBeta, NADPH fluorescence decrease slope, 10 min; at 10 µM; stronger effect = lower value.
In experiment [6] the target is Alpha-2C adrenergic receptor (Homo sapiens) (UniProt P18825). Briefly: modulators of alpha2C/GIRK thallium flux, primary screen, cell-based, HEK293 alpha2C/GIRK1/2 (AID 624;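 active = fluorescence slope after compound addition differing from the mean of all screened samples at 99.7% confidence, in either direction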;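 note: slope of fluorescence ratio to pre-addition baseline per second over 15 to 24 s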). The settings on record: thallium flux BTC fluorescence, at 10 µM, actives lie on both sides.
Alpha-2C adrenergic receptor (Homo sapiens), sequence (P18825 whole entry, looked up): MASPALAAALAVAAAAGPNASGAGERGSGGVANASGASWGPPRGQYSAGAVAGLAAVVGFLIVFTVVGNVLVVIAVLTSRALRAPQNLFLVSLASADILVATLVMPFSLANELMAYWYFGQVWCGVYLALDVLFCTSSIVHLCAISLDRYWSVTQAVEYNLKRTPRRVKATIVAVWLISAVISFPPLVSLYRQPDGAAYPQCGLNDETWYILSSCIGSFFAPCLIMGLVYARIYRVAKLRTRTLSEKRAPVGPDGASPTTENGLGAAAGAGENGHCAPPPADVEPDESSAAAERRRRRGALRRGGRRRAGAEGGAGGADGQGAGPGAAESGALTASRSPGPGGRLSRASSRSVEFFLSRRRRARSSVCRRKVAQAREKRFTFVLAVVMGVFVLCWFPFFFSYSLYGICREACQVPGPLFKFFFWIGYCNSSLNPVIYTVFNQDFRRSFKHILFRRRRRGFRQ
The nature of experiment [7]: inhibitors of larval lipid processing in zebrafish, primary screen, whole organism, PED6 fluorescence, gall bladder and intestine (AID 686;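 active = a full or partial loss of lipid-probe fluorescence in the fish gall bladder, intestine or both, judged by eye; inactive = no fluorescence loss, or compound toxic to the fish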;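 note: signal comes from phospholipase A2 cleavage of quenched PED6 carried via bile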). The following applies: Zebrafish larvae PED6 lipid processing, fluorescence scoring; screened at 20 µM (by protocol). The essentials: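 Doses: 20 µM single dose. Test system: live zebrafish larvae aged 5-7 days, whole organism. Quantity: five larvae per well. Measured by: By-eye fluorescence microscopy. Reagent: ingested quenched lipid PED6 at 100 nM. Read-out: visual per-well fluorescence inhibition score. Times: overnight exposure of larvae to compound plus PED6.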

The nature of experiment [8]: inhibitors of Sendai virus-induced IRF3 signaling, primary screen, TLR/RLR signaling modifier project, cell-based, Sendai virus stimulus, luciferase, 10K MLSCN set (AID 602276;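 active = inhibition at or above 50% at 10 µM; inactive = inhibition below 50%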;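 note: firefly luciferase from ISG56 promoter only with Renilla not read in this screen; 0% = Sendai virus plus DMSO and 100% = medium plus DMSO without virus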). The following applies: HEK293 RL24 IRF3 luciferase reporter, at 10 µM, stronger effect = higher value. For orientation: A reporter such as luciferase makes a cellular process visible.
Experiment [9] can be described thus: inhibitors of poly I:C-induced TLR3 signaling, primary screen, cell-based, poly I:C stimulus, luciferase, 10K MLSCN set (AID 602277;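 active = inhibition of the reporter signal at or above 50%; inactive = inhibition below 50%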). The settings on record: HEK293-TLR3 RL24 IRF3 luciferase reporter, at 10 µM, stronger effect = higher value.

The source made the active and inactive calls.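 Rule for the calls, unless noted: active = NADPH fluorescence slope more negative than the mean of all samples by about 3 SD, 99.7% confidence; inactive = the rest.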

Voltage-gated potassium channel subunit beta-2 (Rattus norvegicus), sequence (P62483 whole entry, looked up): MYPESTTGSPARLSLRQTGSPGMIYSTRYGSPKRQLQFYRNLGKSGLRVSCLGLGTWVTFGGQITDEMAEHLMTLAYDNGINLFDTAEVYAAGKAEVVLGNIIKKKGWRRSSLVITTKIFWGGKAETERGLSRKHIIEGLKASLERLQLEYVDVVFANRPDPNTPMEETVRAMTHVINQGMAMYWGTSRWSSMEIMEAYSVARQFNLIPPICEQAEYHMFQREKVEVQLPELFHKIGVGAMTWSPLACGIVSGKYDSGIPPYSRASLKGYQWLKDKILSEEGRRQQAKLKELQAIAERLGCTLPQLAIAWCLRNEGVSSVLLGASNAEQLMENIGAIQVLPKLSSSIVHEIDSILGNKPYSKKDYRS

With `COc1ccc(-c2noc(CCCOc3ccccc3)n2)cc1OC`, the cell count in [1] was 429. The inhibition (in general, the relative decrease from the control value, in per cent) is 1.5% (inactive) in experiment [1], -33% (inactive) in experiment [3], -2.22% (inactive) in experiment [8] and -9.66% (inactive) in [9]. In addition, the inhibition of aggregation in experiment [2] is 21% (inactive). Moreover, the nuclei count in experiment [2] came out at 93%; in [3] it was 134%. The fluorescence slope in experiment [4] was -0.473 (inactive). In [5], the NADPH fluorescence slope is -1.6e-05 (inactive). The slope in experiment [6] was 0.00512 (inactive). For the same molecule, in [7], the molecule was called inactive.
On to `Cc1ccc(S(=O)(=O)N2CCCN(S(=O)(=O)C3CCS(=O)(=O)C3)CC2)cc1` (stereo unspecified), for which the cell count in experiment [1] was 455. Besides, the inhibition is 2.4% (inactive) in experiment [1], -102% (inactive) in experiment [3], 12.7% (inactive) in experiment [8] and 14% (inactive) in experiment [9]. Also, the inhibition of aggregation in experiment [2] is -22.7% (inactive). Moreover, the nuclei count in [2] came out at 111%; in experiment [3], 129%. In [4], the fluorescence slope was -0.366 (inactive). For the same molecule, the NADPH fluorescence slope in [5] is -4.2e-05 (inactive). In experiment [6], the slope was 0.00596 (inactive). Further, the molecule was classed as inactive in experiment [7].
For `Cc1cc(C(=O)Nc2c(C)n(C)n(-c3ccccc3)c2=O)c(C)o1`, the cell count in experiment [1] was found to be 330. The inhibition was -1.4% (inactive) in [1], 2% (inactive) in experiment [3], 17% (inactive) in experiment [8] and 14.7% (inactive) in experiment [9]. For the same molecule, the inhibition of aggregation in [2] was 5.3% (inactive). Also, the nuclei count in experiment [2] was 101%; in experiment [3], 100%. In [4], the fluorescence slope is -0.412 (inactive). Moreover, the NADPH fluorescence slope in [5] is -7.3e-05 (inactive). In addition, the slope in [6] is 0.00524 (inactive). Further, in experiment [7], the result was inactive.
Take `O=C(O)CCC1(C(=O)O)OCCc2ccccc21` (stereo unspecified): in experiment [1], the cell count is 470. For the same molecule, the inhibition in experiment [1] is 2.9% (inactive); in experiment [3] it was -99.4% (inactive); in experiment [8], 8.34% (inactive); in experiment [9], 17.4% (inactive). Besides, the inhibition of aggregation in experiment [2] is -4.2% (inactive). Further, the nuclei count in experiment [2] was determined as 99.2%; in [3], 118%. The fluorescence slope in experiment [4] was -0.599 (inactive). In addition, in [5], the NADPH fluorescence slope was -3.7e-05 (inactive). For the same molecule, the slope in experiment [6] was 0.00588 (inactive).
For `O=C(NC1CCCCCC1)c1cc(S(=O)(=O)N2CCC3(CC2)OCCO3)ccc1F`, in experiment [1], the cell count amounted to 503. Moreover, the inhibition is -21.4% (inactive) in experiment [1], -16.2% (inactive) in experiment [3], -15.5% (inactive) in experiment [8] and -37.6% (inactive) in [9]. For the same molecule, in experiment [2], the inhibition of aggregation was -53.3% (inactive). Further, the nuclei count in experiment [2] amounted to 72.9%; in experiment [3], 83.7%. In addition, the fluorescence slope in experiment [4] was -0.36 (inactive). In experiment [5], the NADPH fluorescence slope is 9e-06 (inactive). In addition, the slope in experiment [6] is 0.00552 (inactive). The molecule was classed as inactive in experiment [7].
`O=C(c1cnc2sccn2c1=O)N1CCc2ccccc2C1`: in [1], the cell count is 438. Besides, the inhibition in experiment [1] was -3% (inactive); in experiment [3], -376% (inactive); in [8], -4.13% (inactive); in [9], 99% (active). In addition, the inhibition of aggregation in [2] is 4.4% (inactive). Further, the nuclei count came to 86.1% in experiment [2] and 102% in [3]. Also, the fluorescence slope in experiment [4] was -0.398 (inactive). In addition, the NADPH fluorescence slope in experiment [5] is -5.3e-05 (inactive). In addition, in experiment [6], the slope is 0.00452 (inactive). For the same molecule, the result in [7] was inactive.
On to `Cc1nc(-c2ccccc2)sc1C(N)=O`, for which the cell count in experiment [1] is 424. Further, the inhibition in experiment [1] was 4.7% (inactive); in experiment [3] it was -40.1% (inactive); in experiment [8], -21.5% (inactive); in experiment [9], -49.1% (inactive). The inhibition of aggregation in [2] was 25.4% (inactive). Further, the nuclei count was found to be 104% in experiment [2] and 117% in experiment [3]. Moreover, in experiment [4], the fluorescence slope is -0.524 (inactive). In experiment [5], the NADPH fluorescence slope was 1.6e-05 (inactive). For the same molecule, the slope in [6] is 0.0052 (inactive). In addition, the molecule was classed as inactive in experiment [7].
Consider `CN1C(=O)C(O)(CC(=O)c2ccccc2O)c2cc(Br)ccc21` (stereo unspecified), for which the cell count in experiment [1] was determined as 608. The inhibition in experiment [1] is 3.4% (inactive); in experiment [3] it was -59.3% (inactive); in experiment [8], 7.07% (inactive); in experiment [9], 55.8% (active). Further, the inhibition of aggregation in experiment [2] is -2.8% (inactive). The nuclei count in [2] is 63.4%; in experiment [3], 124%. In addition, the fluorescence slope in [4] is -0.439 (inactive). In experiment [5], the NADPH fluorescence slope was -6e-05 (inactive). Besides, the slope in [6] is 0.00404 (inactive).
With `COC(=O)c1ccc(NC(=O)C2C3CCC(C3)C2C(=O)O)cc1` (stereo unspecified), the cell count in experiment [1] amounted to 416. In addition, the inhibition in [1] was 2.5% (inactive); in [3], 52.5% (inactive); in experiment [8], -12.2% (inactive); in experiment [9], -15.9% (inactive). In addition, the inhibition of aggregation in experiment [2] is 0% (inactive). The figures for the nuclei count in experiment [2] and in experiment [3] were 89.6% and 103%, respectively. Also, the fluorescence slope in experiment [4] is -0.39 (inactive). Also, in experiment [5], the NADPH fluorescence slope was -1.7e-05 (inactive). Further, the slope in experiment [6] is 0.00477 (inactive). The molecule was classed as inactive in experiment [7].
`CN1CCc2c(sc3c2C(=O)NC(c2cccc(OC(=O)c4cccs4)c2)N3)C1` (stereo unspecified): the cell count in experiment [1] is 497. The inhibition in experiment [1] is -2.5% (inactive); in experiment [3], -21.9% (inactive); in experiment [8], -5.69% (inactive); in experiment [9], 10.3% (inactive). Further, the inhibition of aggregation in [2] is -4.1% (inactive). The nuclei count in [2] is 101%; in experiment [3] it was 108%. Further, in experiment [4], the fluorescence slope was -0.422 (inactive). Moreover, the NADPH fluorescence slope in experiment [5] was -4.2e-05 (inactive). For the same molecule, the slope in [6] was 0.00392 (inactive).
Take `COc1ccc(NC(=O)Nc2ccccc2C)c(OC)c1`: the cell count in [1] stood at 371. The inhibition in [1] was 1.5% (inactive); in experiment [3], -31.1% (inactive); in experiment [8], 6.08% (inactive); in [9], 12.1% (inactive). Moreover, the inhibition of aggregation in [2] is -3.2% (inactive). For the same molecule, the nuclei count is 107% in experiment [2] and 116% in experiment [3]. Moreover, the fluorescence slope in experiment [4] is -0.379 (inactive). In addition, the NADPH fluorescence slope in experiment [5] is -7.9e-05 (inactive). In addition, in experiment [6], the slope was 0.00603 (inactive). Further, in experiment [7], the outcome was inactive.
On to `COc1cccc(NC(=O)N2CCCC2C(=O)Nc2ccc3c(c2)OCO3)c1` (stereo unspecified), for which the cell count in experiment [1] is 649. Besides, the inhibition in experiment [1] was 5.8% (inactive); in [3], -117% (inactive); in experiment [8], 13.7% (inactive); in [9], 18.8% (inactive). Also, in [2], the inhibition of aggregation is -11.8% (inactive). Further, the nuclei count in experiment [2] was 57.5%; in [3], 106%. For the same molecule, the fluorescence slope in experiment [4] was -0.351 (inactive). Besides, the NADPH fluorescence slope in experiment [5] is -6.1e-05 (inactive). The slope in experiment [6] is 0.00477 (inactive). Moreover, the outcome in experiment [7] was inactive.
